# Compound activity from PubChem BioAssay.
# Hits are enriched below; roughly 2.9% of the tested compounds scored in any of these assays.
# UBC13 polyUb – human UBC13 polyubiquitination inhibition; P61088; 330,000 tested, 0.47% active; UBC13 polyubiquitin chain formation, TR-FRET; inhibition, % at 20 µM; in the data active means inhibition above about 45%, passing the limit was not always enough
# Target sequence (P61088 whole entry, looked up): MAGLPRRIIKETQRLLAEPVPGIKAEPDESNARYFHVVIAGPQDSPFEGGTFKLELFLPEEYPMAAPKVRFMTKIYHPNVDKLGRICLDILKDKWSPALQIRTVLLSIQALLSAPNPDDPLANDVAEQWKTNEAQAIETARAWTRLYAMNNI
# M18AAP inhibitor – blocks P. falciparum M18 aspartyl aminopeptidase; recombinant PfM18AAP, H-Glu-NHMec fluorogenic cleavage; inhibition, % at 7.35 µM; 290,000 tested, 1.2% active;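 active means inhibition above the campaign mean inhibition over all tested compounds plus 3 SD, cut at about 28% in these data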;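 further: 0% = plate median of test compound wells and 100% = 2 mM ZnCl2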
# Apaf-1 inh – inhibitors of human Apaf-1 apoptosome; O14727; reconstituted apoptosome caspase-3 activity, DEVD-Rh110 fluorescence; inhibition, % at 20 µM; 330,000 tested, 0.71% active; active means inhibition of at least 40% at 20 µM;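 further: plate controls were DMSO wells for no effect and DEVD-CHO caspase inhibitor wells for full effect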
#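 System – cell-free apoptosome with Apaf-1, procaspase-3 and caspase-9 · Buffer or medium – pH 7.5 Hepes buffer with CHAPS, BSA, DTT · Also added – cytochrome c with DEVD-Rh110 · Times – 30 min compound preincubation, 50 min activation, room temperature · Technique – Rh110 fluorescence intensity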
# EBNA-1 inh – blocks EBNA-1 binding to DNA. EBNA-1 DNA binding, fluorescence polarization. inhibition, % at 14.8 µM. 300,000 tested, 0.34% active. AID 1950; in the data active means inhibition above about 28%
# ZTA DNA inh – ZTA (EBV) inhibition in EBNA-1 counter-screen | P03206 | ZTA-DNA binding, fluorescence polarization | inhibition, % at 11 µM | 320,000 tested, 0.15% active; in the data active means inhibition above about 33%
# Target sequence (P03206 whole entry, looked up): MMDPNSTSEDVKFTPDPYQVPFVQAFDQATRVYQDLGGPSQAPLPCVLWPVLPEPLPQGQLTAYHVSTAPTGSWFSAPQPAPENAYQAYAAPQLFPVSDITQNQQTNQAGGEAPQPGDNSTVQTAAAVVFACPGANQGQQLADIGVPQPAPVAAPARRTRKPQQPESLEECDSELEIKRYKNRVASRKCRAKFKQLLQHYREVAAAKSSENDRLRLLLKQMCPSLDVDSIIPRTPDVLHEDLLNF
# PfGluPho inh – PfG6PD (Plasmodium falciparum) enzyme inhibition; PfGluPho enzyme, NADPH resazurin-diaphorase fluorescence; inhibition, % at 20 µM; 350,000 tested, 0.78% active; AID 504690;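 active means inhibition reaching at least a set limit at 20 µM in the primary screen, cut at about 59% in these data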;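 further: 0% = DMSO wells with substrate and 100% = DMSO wells lacking glucose-6-phosphate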
# EBNA-1 inh conf – EBNA-1 (EBV) inhibition, confirmation. shares compounds with EBNA-1 inh. Recombinant EBNA-1 DBD, Cy5-DNA fluorescence polarization. inhibition, % at 14.8 µM. 830 tested, 35% active;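 active means mean inhibition across replicates above a set limit taken from the earlier primary screen, cut at about 28% in these data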;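 further: plate controls were EBNA-1 protein with DMSO for no effect and wells lacking EBNA-1 for full effect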
# ZTA DNA inh trip – counter-screen for EBNA-1 inhibitors: Epstein-Barr virus ZTA inhibitors, triplicate; shares compounds with EBNA-1 inh; Zta-ZRE DNA binding, Cy5 fluorescence polarization; 830 tested, under 10 active; inhibition, % at 11.1 µM;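 active means mean inhibition over triplicates above a set limit taken from the primary EBNA-1 screen, cut at about 37% in these data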;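 further: purified full length Zta protein with Cy5 labeled ZRE DNA probe; 0% = Zta with DMSO and 100% = wells lacking Zta protein; inhibitors lower polarization by freeing the labeled DNA probe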
# Numbers without * were called inactive; ? = inconclusive; · = no result shown.
SMILES,UBC13 polyUb,M18AAP inhibitor,Apaf-1 inh,EBNA-1 inh,ZTA DNA inh,PfGluPho inh,EBNA-1 inh conf,ZTA DNA inh trip
O=C(NNC(=O)c1ccc(NC(=O)c2ccccc2)cc1)c1ccc(F)cc1,-8.0,1.0,-0.4,66.9*,4.7,5.4,103.2*,4.0
Nc1cccc(-n2nncc2-c2ccc(Cl)cc2)c1,·,-0.6,·,·,·,·,·,·
CC(C)(C)NC(=O)CN(C(=O)CNC(=O)c1cccs1)c1ccc2c(c1)OCCO2,-1.7,0.9,-13.5,-17.5,7.6,-20.6,·,·
CCCCCC(=O)Nc1nc(C)c(-c2csc(Nc3cc(OC)ccc3OC)n2)s1,0.2,2.1,-7.9,9.4,4.9,23.6,·,·
CC(=O)Nc1ccc(S(=O)(=O)NCCC(=O)OCC(=O)NCc2ccccc2)cc1,5.2,·,-2.6,·,·,2.6,·,·
O=C(CCn1cnc2ccccc2c1=O)Nc1nc(-c2ccc(Br)cc2)cs1,-14.3,1.5,6.1,32.3*,16.0,3.9,44.4*,25.6
O=C(Cn1nc(C(=O)O)c2ccccc2c1=O)Nc1nc(-c2ccccc2)cs1,-6.3,1.5,-19.9,31.5*,-1.8,4.1,30.2*,0.6
O=C(O)c1ccc(N2CCS(=O)(=O)CC2)cc1,6.6,-2.2,-1.0,-1.4,-1.3,-11.7,·,·
Cc1ccc(NC(=O)CN2C(=O)N/C(=C/c3cccn3-c3ccc(C(=O)O)cc3)C2=O)cc1,·,5.4,·,37.1*,23.0,-8.8,16.4,40.0*
O=[N+]([O-])c1cccc(/C=N/Nc2nc(NCc3ccccc3)nc(N3CCOCC3)n2)c1,-7.4,-2.1,10.9,48.9*,11.4,0.7,70.6*,0.3
CC1Oc2ccccc2N(CC(=O)c2ccc(F)cc2)C1=O (stereo unspecified),3.1,1.3,1.3,-2.0,0.7,-4.0,·,·
CC(=O)c1sc(-c2ccc(F)cc2F)nc1C,-6.0,-1.8,2.9,-2.7,10.0,-3.3,·,·
N#CC1(NC(=O)COC(=O)c2ccccc2[N+](=O)[O-])CCCCC1,0.3,·,-11.6,-5.6,7.8,11.6,·,·
Cc1cccc(OCC(=O)N/N=C\C=C\c2ccc3c(c2)OCO3)c1C,-16.5,-0.7,9.0,58.7*,-6.8,3.2,80.3*,-1.1
O=C(c1ccccc1)N1N=C(c2ccccc2O)CC1c1ccccc1 (stereo unspecified),7.9,12.9,11.6,-3.6,-11.5,7.3,·,·
CCOC(=O)N=S(=O)(Oc1ccc([N+](=O)[O-])cc1)c1ccccc1 (stereo unspecified),2.5,0.5,6.0,136.6*,3.2,2.0,-5.0,-0.7
CCCn1c(N)c(N(CCOC)C(=O)CSc2cc(C)c3cccc(C)c3n2)c(=O)[nH]c1=O,-8.0,·,1.9,·,-0.2,11.5,·,·
Cc1ccc(C)c2[nH]c(=O)c(C(c3nnnn3CCc3ccccc3)N3CCOCC3)cc12 (stereo unspecified),-4.5,6.8,18.4,-17.7,4.9,0.6,·,·
O=C(NC(=S)Nc1ccc(S(=O)(=O)N2CCCCCC2)cc1)c1cccs1,-2.1,-1.8,0.6,85.0*,-12.6,15.1,65.6*,18.1
CCOC(=O)C1=C(C)N(CCCC(=O)O)C(=O)NC1c1ccccc1OC(=O)c1cccs1 (stereo unspecified),-3.6,·,-3.0,5.7,9.7,·,·,·
COc1cccc(CNC(=O)c2cc3oc4ccccc4c3n2C)c1OC,7.2,-1.8,16.0,31.6*,1.4,-10.2,24.1,-11.2
Cc1ccc(C)c(NC(=O)C(Sc2ncnc3ccccc23)c2ccccc2)c1 (stereo unspecified),8.8,0.2,5.2,-7.3,-4.7,1.8,·,·
O=C(CSc1nc2ccsc2c(=O)n1NC(=O)c1ccccc1)NCc1ccco1,1.9,-9.8,-10.6,-1.7,-15.9,-7.2,·,·
COCCN1Cc2cccc(C(=O)Nc3ccc(-c4nc5ccccc5[nH]4)cc3)c2C1=O,-5.6,1.6,-1.5,5.3,-7.2,-16.9,·,·
Cc1ccc(S(=O)(=O)Nn2c(O)c(C=C3N=c4ccccc4=N3)sc2=S)cc1,-13.2,14.6,0.5,-5.2,-17.3,-14.6,·,·
SMILES,UBC13 polyUb,M18AAP inhibitor,Apaf-1 inh,EBNA-1 inh,ZTA DNA inh,PfGluPho inh,EBNA-1 inh conf,ZTA DNA inh trip
COc1ccc(N2CCCC2)c(NC(=O)COc2ccccc2)c1,-1.9,19.0,15.2,1.7,-8.6,1.7,·,·
O=C(O)c1ccc(NS(=O)(=O)c2ccc3c(c2)C(=O)c2ccccc2C3=O)cc1,-30.7,2.6,1.6,-13.5,-5.4,-39.0,·,·
Cn1c(O)c(N=NC(=O)c2cc(-c3cccs3)nc3ccccc23)c2ccccc21,-0.6,-3.7,1.2,109.0*,-17.3,-0.1,82.2*,-7.8
CCOc1ccc(N2C(=O)CC(NC3CCN(C(=O)c4cccc(Cl)c4)CC3)C2=O)cc1 (stereo unspecified),-12.7,-18.8,-3.4,50.1*,27.2,-2.3,-9.5,-7.6
COc1cc(CNc2ccc3[nH]c(=O)[nH]c3c2)ccc1OCc1ccccc1C,1.5,-14.8,12.3,8.2,17.5,45.6,·,·
COc1ccc2c(c1)[nH]c1c(=O)n(Cc3ccco3)cnc12,2.7,-17.4,-6.1,37.2*,5.0,4.1,-1.9,-12.6
Cc1ccc(-c2nc3ccccc3[nH]2)cc1NC(=O)c1sc2cc(Cl)ccc2c1Cl,-16.2,1.1,11.8,92.4*,8.2,2.1,82.8*,19.6
Cc1c(-c2ccncc2)oc2ccc(Br)cc2c1=O,-5.8,2.0,-4.7,5.2,6.7,·,·,·
Cc1ccc(C)c(NC(=O)C(Sc2nc3ccccc3c(=O)n2CC(C)C)c2ccccc2)c1 (stereo unspecified),-5.2,-11.0,6.2,32.5*,-7.1,1.0,-1.2,1.6
Cc1ccc(S(=O)(=O)N2CCCOC2CNC(=O)C(=O)NC2CCCC2)cc1 (stereo unspecified),-5.9,4.1,-2.7,-4.6,3.1,-1.7,·,·
COC(=O)c1ccc(Nc2cc(C)nc(-c3ccccc3O)n2)cc1,?,-5.9,-1.7,29.4*,-2.9,12.6,0.1,-3.8
COc1cc(C(=O)NC2CC(C)(C)Cc3c2cnn3-c2ccccc2)cc(OC)c1OC (stereo unspecified),-5.1,2.5,9.0,32.0*,1.5,-21.1,33.6*,1.4
CC(OC(=O)c1cc(S(=O)(=O)N(C)c2ccccc2)ccc1Cl)C(=O)Nc1ccc2c(c1)OCCO2 (stereo unspecified),-3.6,2.3,-3.3,5.5,-13.0,-1.0,·,·
CCC(=O)N1CCN(c2ccccc2NC(=O)COc2ccc(C(C)C)cc2)CC1,-3.1,0.1,19.0,72.6*,13.5,27.3,3.2,1.5
COc1cc(C(=O)Oc2ccc(/C=N/NC(=O)c3ccncc3)cc2)cc(OC)c1OC,5.2,2.3,1.8,34.0*,0.1,21.4,-13.7,-10.8
Cc1ccc(S(=O)(=O)N(C(=N)N)c2nc(N(C)C)nc(N(C)C)n2)cc1,3.7,-1.9,3.2,30.6*,5.5,·,5.0,5.1
